Reference: ChEMBL document CHEMBL1671809, “Discovery of phosphoric acid mono-{2-[(E/Z)-4-(3,3-dimethyl-butyrylamino)-3,5-difluoro-benzoylimino]-thiazol-3-ylmethyl} ester (Lu AA47070): a phosphonooxymethylene prodrug of a potent and selective hA(2A) receptor antagonist” (J Med Chem, 2011)
pIC50, pKi: −log10 of the molar value. In brackets after ≈: the same amount, converted by molar mass.

Columns and labels:
Adenosine receptor A2a [1] = molecular target: T1, Adenosine receptor A2a (Homo sapiens, UniProt P29274); experiment: Displacement of [3H]-ZM241385 from human adenosine A2A receptor expressed in high five cells after 30 mins by scintillation counting
T1 sequence (P29274 whole entry): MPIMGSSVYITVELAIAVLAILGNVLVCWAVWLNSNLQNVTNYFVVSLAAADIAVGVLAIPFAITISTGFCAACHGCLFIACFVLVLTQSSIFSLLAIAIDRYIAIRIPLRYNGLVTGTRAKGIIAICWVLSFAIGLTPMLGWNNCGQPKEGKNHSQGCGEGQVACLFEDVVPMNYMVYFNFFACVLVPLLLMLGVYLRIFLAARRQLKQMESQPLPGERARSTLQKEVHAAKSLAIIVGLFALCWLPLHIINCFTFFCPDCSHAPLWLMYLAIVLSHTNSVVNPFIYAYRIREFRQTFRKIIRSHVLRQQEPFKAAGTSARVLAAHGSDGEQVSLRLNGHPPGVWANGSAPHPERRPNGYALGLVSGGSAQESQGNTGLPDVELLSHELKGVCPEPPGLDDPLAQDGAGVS

Adenosine receptor A1 = molecular target: T2, Adenosine receptor A1 (Homo sapiens, UniProt P30542); experiment: Displacement of [3H]-DPCPX from human adenosine A1 receptor expressed in CHO cells after 30 mins by scintillation counting; format: cell-based
T2 sequence (P30542 whole entry): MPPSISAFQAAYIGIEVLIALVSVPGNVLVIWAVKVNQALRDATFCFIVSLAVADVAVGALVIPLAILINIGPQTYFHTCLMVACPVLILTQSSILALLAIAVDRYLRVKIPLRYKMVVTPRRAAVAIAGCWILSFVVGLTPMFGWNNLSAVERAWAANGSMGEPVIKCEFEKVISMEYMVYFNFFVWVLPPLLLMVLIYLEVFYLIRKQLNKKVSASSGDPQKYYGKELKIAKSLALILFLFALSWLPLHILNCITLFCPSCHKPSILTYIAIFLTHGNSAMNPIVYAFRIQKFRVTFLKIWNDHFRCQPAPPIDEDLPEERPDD
Summary of the method: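 CHO-hA1 membranes at 10.8 μg protein/well, pretreated with adenosine deaminase (2 U/mL, 30 min, 37 C), were incubated with 1 nM [3H]-DPCPX in 50 mM Tris/HCl pH 7.4 for 30 min at 25 C across 10 compound concentrations. Filtration on PEI-soaked GF/B, scintillation counting. Nonspecific binding by CGS15943. Ki by Cheng-Prusoff. Means of ≥2 determinations.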

Caco-2 = experiment: Efflux ratio of permeability from basolateral to apical over apical to basolateral side in human Caco2 cells after 21 to 28 days by LC-MS/MS analysis
Cytochrome P450 2C19 = Cytochrome P450 2C19 (Homo sapiens, UniProt P33261); experiment: Inhibition of recombinant CYP2C19 after 45 mins; format: ADME
Chain of Cytochrome P450 2C19 (P33261 whole entry): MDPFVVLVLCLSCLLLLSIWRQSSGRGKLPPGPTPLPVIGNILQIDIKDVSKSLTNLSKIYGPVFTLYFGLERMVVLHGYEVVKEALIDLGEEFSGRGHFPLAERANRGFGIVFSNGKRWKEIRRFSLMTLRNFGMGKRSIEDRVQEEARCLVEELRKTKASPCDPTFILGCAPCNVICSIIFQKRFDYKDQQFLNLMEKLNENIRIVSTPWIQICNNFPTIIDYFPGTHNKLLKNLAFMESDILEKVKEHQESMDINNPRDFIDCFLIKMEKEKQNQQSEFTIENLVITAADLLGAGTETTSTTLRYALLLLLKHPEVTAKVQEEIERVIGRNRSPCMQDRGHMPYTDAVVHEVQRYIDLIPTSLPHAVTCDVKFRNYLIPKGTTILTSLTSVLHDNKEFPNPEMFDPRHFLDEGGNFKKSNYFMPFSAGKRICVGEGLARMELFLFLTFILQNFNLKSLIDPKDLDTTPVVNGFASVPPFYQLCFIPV
Summary of the method: (§1)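 Recombinant CYP supersomes incubated in phosphate buffer with eight compound concentrations (40-0.02 μM) and fluorogenic substrates. CYP1A2: 7-ethoxy-3-cyanocoumarin 10 μM, 28 min. CYP2C19: same substrate 50 μM, 45 min. CYP2D6: AMMC 3 μM, 45 min. CYP3A4: resorufin benzyl ether 100 μM, 30 min. Fluorescent metabolite read; IC50 relative to uninhibited controls.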

[2] = molecular target: T3, Adenosine receptor A1 (Homo sapiens) (UniProt P30542); experiment: Displacement of [3H]-DPCPX from human adenosine A1 receptor expressed in CHO cells at 10 uM after 30 mins by scintillation counting; format: cell-based
T3 sequence (whole entry): T2 sequence (P30542 whole entry)

Cytochrome P450 2D6 = Cytochrome P450 2D6 (Homo sapiens, UniProt P10635); experiment: Inhibition of recombinant CYP2D6 after 45 mins; format: ADME; summary of the method: as §1
Chain of Cytochrome P450 2D6 (P10635 whole entry): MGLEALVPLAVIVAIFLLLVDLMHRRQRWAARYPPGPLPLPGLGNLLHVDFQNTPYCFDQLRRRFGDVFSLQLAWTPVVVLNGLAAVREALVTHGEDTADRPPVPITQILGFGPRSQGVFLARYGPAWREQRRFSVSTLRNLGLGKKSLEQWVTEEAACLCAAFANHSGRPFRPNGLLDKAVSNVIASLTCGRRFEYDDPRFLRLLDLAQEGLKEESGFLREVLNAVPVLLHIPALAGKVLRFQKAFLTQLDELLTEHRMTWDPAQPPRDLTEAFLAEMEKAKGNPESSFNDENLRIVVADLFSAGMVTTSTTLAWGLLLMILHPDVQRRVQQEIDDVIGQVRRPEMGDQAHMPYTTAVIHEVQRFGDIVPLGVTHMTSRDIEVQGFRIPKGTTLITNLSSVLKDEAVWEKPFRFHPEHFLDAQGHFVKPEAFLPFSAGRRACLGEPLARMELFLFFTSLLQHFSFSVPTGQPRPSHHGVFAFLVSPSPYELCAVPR

Liver microsomes [3] = experiment: Intrinsic clearance in rat liver microsomes at 1 uM after 60 mins by LC-MS/MS analysis; format: ADME, Microsome; settings: 1 h
Summary of the method: (§2)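 Compound at 1 μM with human or rat liver microsomes (0.5 mg protein/mL) plus NADPH at 37 C. Samples at 0, 5, 15, 30 and 60 min, quenched with acetonitrile, analysed by LC-MS/MS.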

Cytochrome P450 2C9 = Cytochrome P450 2C9 (Homo sapiens, UniProt P11712); experiment: Inhibition of recombinant CYP2C9 after 45 mins; format: ADME
Chain of Cytochrome P450 2C9 (P11712 whole entry): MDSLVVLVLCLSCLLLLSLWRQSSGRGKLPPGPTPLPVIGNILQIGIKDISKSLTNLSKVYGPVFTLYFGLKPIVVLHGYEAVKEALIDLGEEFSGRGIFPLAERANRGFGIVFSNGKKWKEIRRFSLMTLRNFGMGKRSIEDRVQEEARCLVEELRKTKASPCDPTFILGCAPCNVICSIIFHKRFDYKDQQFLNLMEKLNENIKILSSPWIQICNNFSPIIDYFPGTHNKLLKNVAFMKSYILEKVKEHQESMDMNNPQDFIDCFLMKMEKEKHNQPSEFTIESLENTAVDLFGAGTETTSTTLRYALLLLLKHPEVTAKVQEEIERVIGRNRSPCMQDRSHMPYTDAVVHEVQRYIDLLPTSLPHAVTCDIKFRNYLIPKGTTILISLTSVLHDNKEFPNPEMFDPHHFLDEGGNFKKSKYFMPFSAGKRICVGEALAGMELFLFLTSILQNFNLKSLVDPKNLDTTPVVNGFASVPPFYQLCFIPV

Liver microsomes [4] = experiment: Intrinsic clearance in human liver microsomes at 1 uM after 60 mins by LC-MS/MS analysis; format: ADME, Microsome; settings: 1 h; summary of the method: as §2
Cytochrome P450 1A2 = molecular target: T4, Cytochrome P450 1A2 (Homo sapiens, UniProt P05177); experiment: Inhibition of recombinant CYP1A2 after 28 mins; format: ADME; summary of the method: as §1
T4 sequence (P05177 whole entry): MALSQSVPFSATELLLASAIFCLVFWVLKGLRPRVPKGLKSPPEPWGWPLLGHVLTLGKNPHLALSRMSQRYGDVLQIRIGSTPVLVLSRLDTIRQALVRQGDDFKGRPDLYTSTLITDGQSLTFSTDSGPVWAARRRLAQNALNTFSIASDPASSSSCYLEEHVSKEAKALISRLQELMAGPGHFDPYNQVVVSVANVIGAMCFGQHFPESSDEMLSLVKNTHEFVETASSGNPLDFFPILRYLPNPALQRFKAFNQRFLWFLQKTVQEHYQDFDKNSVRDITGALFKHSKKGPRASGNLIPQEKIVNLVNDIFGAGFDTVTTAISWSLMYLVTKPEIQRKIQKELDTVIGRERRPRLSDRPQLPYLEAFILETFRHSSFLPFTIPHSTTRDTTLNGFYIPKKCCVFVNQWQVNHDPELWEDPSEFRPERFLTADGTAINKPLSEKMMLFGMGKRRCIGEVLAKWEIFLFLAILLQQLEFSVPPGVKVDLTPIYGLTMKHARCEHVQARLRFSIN

Cytochrome P450 3A4 = Cytochrome P450 3A4 (Homo sapiens, UniProt P08684); experiment: Inhibition of recombinant CYP3A4 after 30 mins; format: ADME
Chain of Cytochrome P450 3A4 (P08684 whole entry): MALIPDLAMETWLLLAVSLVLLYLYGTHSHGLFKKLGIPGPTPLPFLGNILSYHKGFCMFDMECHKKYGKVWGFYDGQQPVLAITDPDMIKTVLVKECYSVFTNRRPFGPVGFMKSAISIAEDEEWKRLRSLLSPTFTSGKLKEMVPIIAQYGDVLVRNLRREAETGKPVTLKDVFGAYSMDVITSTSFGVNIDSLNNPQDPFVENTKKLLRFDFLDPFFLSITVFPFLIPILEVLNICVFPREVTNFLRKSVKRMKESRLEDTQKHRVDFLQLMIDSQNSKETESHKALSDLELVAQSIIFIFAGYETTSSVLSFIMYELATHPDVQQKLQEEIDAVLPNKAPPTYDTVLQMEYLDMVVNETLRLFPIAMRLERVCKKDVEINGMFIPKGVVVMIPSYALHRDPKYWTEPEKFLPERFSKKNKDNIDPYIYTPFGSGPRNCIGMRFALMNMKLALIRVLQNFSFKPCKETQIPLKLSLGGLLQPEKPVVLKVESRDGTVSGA
Summary of the method: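 Recombinant CYP supersomes incubated in phosphate buffer with eight compound concentrations (40-0.02 μM) and fluorogenic substrates. CYP3A4: resorufin benzyl ether 100 μM, 30 min. Fluorescent metabolite read; IC50 relative to uninhibited controls.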

Rattus norvegicus [5] = experiment: Tmax in Sprague-Dawley rat assessed as 4-(3,3-Dimethyl-butyrylamino)-3,5-difluoro-N-thiazol-2-yl-benzamide level at 1.4 mg/kg, po; format: ADME, organism-based; design: dose 1.4 mg/kg, route oral; settings: in vivo
Summary of the method: (§3)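 Prodrugs dosed po in aqueous 10% hydroxypropyl β-cyclodextrin (2 mL/kg) to rats; doses expressed as parent-drug equivalents; n = 3. Six tail-vein blood samples (~100 μL) taken between 5 and 420 min. Parent drug in plasma measured by HTLC-MS/MS. Profiles fitted with a one-compartment model; AUC extrapolated to infinity.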

Rattus norvegicus [6] = experiment: Oral bioavailability in Sprague-Dawley rat assessed as 4-(3,3-Dimethyl-butyrylamino)-3,5-difluoro-N-thiazol-2-yl-benzamide level at 1.4 mg/kg; format: ADME, organism-based; settings: in vivo; summary of the method: as §3
Rattus norvegicus [7] = experiment: Cmax in Sprague-Dawley rat assessed as 4-(3,3-Dimethyl-butyrylamino)-3,5-difluoro-N-thiazol-2-yl-benzamide level at 1.4 mg/kg, po; format: ADME, organism-based; design: dose 1.4 mg/kg, route oral; settings: in vivo; summary of the method: as §3
[8] = Aqueous solubility of the compound at pH 4; format: physicochemical; settings: water
[9] = Chemical stability of the compound assessed as half life; format: physicochemical
Summary of the method: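 Prodrug was dissolved in water, filtered, and diluted to approximately 0.05 mg/mL in buffers of different pH. Sealed vials were stored at 50 C to accelerate hydrolysis. Samples were diluted 1:1 with acetonitrile and analysed by HPLC for prodrug and hydrolysis products.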

Mus musculus = experiment: Reversal of haloperidol-induced hypolocomotion in po dosed NMRI mouse administered 30 mins before haloperidol challenge measured for 20 mins; format: functional
Summary of the method: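 Male NMRI mice (n = 8/group) were given compound po in 25% cremophor/saline, then haloperidol 0.63 mg/kg sc 30 min later. After 15 min they went into photocell activity boxes, and locomotion was recorded for 20 min. ED50 by sigmoidal fit with top 100 and bottom 0.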

Adenosine receptor A2a [10] = molecular target: T1, Adenosine receptor A2a; experiment: Displacement of [3H]-ZM241385 from human adenosine A2A receptor expressed in high five cells at 10 uM after 30 mins by scintillation counting
Summary of the method: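 hA2A membranes from baculovirus-infected High Five cells (harvested 72 h), pretreated with adenosine deaminase 2 U/mL for 30 min at 37 C. Membranes at 10.6 μg protein/well were incubated with 1 nM [3H]-ZM241385 in 50 mM Tris/HCl pH 7.4 for 30 min at 25 C. GF/B filtration, scintillation counting. Nonspecific binding by CGS15943. Percent displacement at 10 μM.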

Rattus norvegicus [11] = experiment: Tmax in Sprague-Dawley rat assessed as 4-(3,3-Dimethyl-butyrylamino)-3,5-difluoro-N-thiazol-2-yl-benzamide level at 15 mg/kg, po; format: ADME, organism-based; design: dose 15 mg/kg, route oral; settings: in vivo; summary of the method: as §3
Rattus norvegicus [12] = experiment: Oral bioavailability in Sprague-Dawley rat assessed as 4-(3,3-Dimethyl-butyrylamino)-3,5-difluoro-N-thiazol-2-yl-benzamide level at 1.5 mg/kg; format: ADME, organism-based; settings: in vivo; summary of the method: as §3
Rattus norvegicus [13] = experiment: Oral bioavailability in Sprague-Dawley rat assessed as 4-(3,3-Dimethyl-butyrylamino)-3,5-difluoro-N-thiazol-2-yl-benzamide level at 15 mg/kg; format: ADME, organism-based; settings: in vivo; summary of the method: as §3
[14] = Aqueous solubility of the compound at pH 6.9; format: physicochemical; settings: buffer
Rattus norvegicus [15] = experiment: AUC in Sprague-Dawley rat assessed as 4-(3,3-Dimethyl-butyrylamino)-3,5-difluoro-N-thiazol-2-yl-benzamide level at 15 mg/kg, po; format: ADME, organism-based, Plasma; design: dose 15 mg/kg, route oral; settings: in vivo; summary of the method: as §3
Rattus norvegicus [16] = experiment: Tmax in Sprague-Dawley rat assessed as 4-(3,3-Dimethyl-butyrylamino)-3,5-difluoro-N-thiazol-2-yl-benzamide level at 1.5 mg/kg, po; format: ADME, organism-based; design: dose 1.5 mg/kg, route oral; settings: in vivo; summary of the method: as §3
Rattus norvegicus [17] = experiment: Cmax in Sprague-Dawley rat assessed as 4-(3,3-Dimethyl-butyrylamino)-3,5-difluoro-N-thiazol-2-yl-benzamide level at 1.5 mg/kg, po; format: ADME, organism-based; design: dose 1.5 mg/kg, route oral; settings: in vivo; summary of the method: as §3
Rattus norvegicus [18] = experiment: Cmax in Sprague-Dawley rat assessed as 4-(3,3-Dimethyl-butyrylamino)-3,5-difluoro-N-thiazol-2-yl-benzamide level at 15 mg/kg, po; format: ADME, organism-based; design: dose 15 mg/kg, route oral; settings: in vivo; summary of the method: as §3
Homo sapiens = organism: Homo sapiens; experiment: Selectivity ratio of Ki for human adenosine A1 receptor to Ki for human adenosine A2A receptor

Row | pKi (Adenosine receptor A2a [1]) | pKi (Adenosine receptor A1) | pIC50 (Cytochrome P450 2C19) | inhibition [2] [%] | pIC50 (Cytochrome P450 2D6) | CL (Liver microsomes [3]) [mL/min] | CL (Liver microsomes [4]) [L/min] | pIC50 (Cytochrome P450 1A2) | SMILES | other results
1 | 7.55 | 6.66 |  |  |  |  |  |  | CC(C)(C)CC(=O)Nc1ccc(C(=O)Nc2ncc(Cl)s2)cc1 | 
2 | 6.66 |  | 4.64 | 47 | < 4.40 | 5 | 0.5 | < 4.40 | Cc1ccccc1C(=O)Nc1ccc(C(=O)Nc2nccs2)cc1 | Ratio (Caco-2): 0.8; pIC50 (Cytochrome P450 2C9): < 4.40; pIC50 (Cytochrome P450 3A4): 5.85
3 |  |  |  |  |  |  |  |  | CC[C@H](C)[C@H](N)C(=O)OCn1ccs/c1=N\C(=O)c1cc(F)c(NC(=O)CC(C)(C)C)c(F)c1 | Tmax (Rattus norvegicus [5]): 54 min; F (Rattus norvegicus [6]): 31%; Cmax (Rattus norvegicus [7]): 381 ng/mL; solubility [8]: 19.4 mg/mL (≈ 39.1 mM); half-life [9]: 24 min
4 |  |  | < 4.40 |  | < 4.40 | 11 | 0.1 | < 4.40 | CCn1c(=O)c2c(nc(/C=C/c3ccc(OC)c(OC)c3)n2C)n(CC)c1=O [ISTRADEFYLLINE] | ED50 (Mus musculus): 0.13 mg/kg
5 | 6.74 |  |  | 14 |  |  |  |  | CC(C)(C)CC(=O)Nc1ccc(C(=O)Nc2nccs2)c(Cl)c1 | 
6 |  |  |  |  |  |  |  |  | CC(C)(C)CNC(=O)c1ccc(NC(=O)c2nccs2)cc1 | inhibition (Adenosine receptor A2a [10]): 0%
7 | 6.05 |  |  | 31 |  |  |  |  | CCC(=O)Nc1ccc(C(=O)Nc2nccs2)cc1 | 
8 | 6.92 | 5.96 |  |  |  |  |  |  | Cc1cnc(NC(=O)c2ccc(NC(=O)CC(C)(C)C)cc2)s1 | 
9 |  |  |  |  |  |  |  |  | CC(C)(C)CC(=O)Nc1c(F)cc(C(=O)/N=c2\sccn2COP(=O)(O)O)cc1F | Tmax (Rattus norvegicus [11]): 24 min; F (Rattus norvegicus [12]): 55%; F (Rattus norvegicus [13]): 66%; solubility [14]: 8.6 mg/mL (≈ 18.6 mM); AUC (Rattus norvegicus [15]): 35000 ng·h/mL; Tmax (Rattus norvegicus [16]): 30 min; Cmax (Rattus norvegicus [17]): 869 ng/mL; half-life [9]: > 96000 min; Cmax (Rattus norvegicus [18]): 6413 ng/mL
10 | 8.04 | 6.19 |  |  |  |  |  |  | CC(C)(C)CC(=O)Nc1ccc(C(=O)Nc2nccs2)cc1F | Ratio Ki (Homo sapiens): 71
11 | 7.30 | 5.96 |  |  |  |  |  |  | COc1cc(NC(=O)CC(C)(C)C)ccc1C(=O)Nc1nccs1 | Ratio Ki (Homo sapiens): 22
12 | 6.72 |  | < 4.40 | 69 | < 4.40 | 54 | 2.3 | < 4.40 | CCCCC(=O)Nc1ccc(C(=O)Nc2nccs2)cc1 | Ratio (Caco-2): 0.7; pIC50 (Cytochrome P450 2C9): 4.40; pIC50 (Cytochrome P450 3A4): < 4.40
13 | 7.05 |  | < 4.40 | 64 | < 4.40 | 12 | 1.6 | < 4.40 | CC(C)CC(=O)Nc1ccc(C(=O)Nc2nccs2)cc1 | Ratio (Caco-2): 0.7; pIC50 (Cytochrome P450 2C9): < 4.40; pIC50 (Cytochrome P450 3A4): < 4.40
